Rows were chosen to be rich in hits. Some 1.9% of all compounds tested hit in one or more screens of this group.
Hsp70 act: Hsp70 transcriptional activators, primary screen, cell-based, HeLa, Hsp70 promoter luciferase, luminescence, 10 µM. HeLa Hsp70 promoter luciferase reporter; scaled: vehicle 0, proteasome-inhibitor control 100%. activation, % at 10 µM. actives 0.04% (n = 200,000). AID 1203, 2008;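 active = activation above the mean across all tested compounds plus 3 SD, cutoff set per campaign, cut at about 5.5% in these data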
Rad51 HR inh: human RAD51 strand exchange inhibitors, primary screen, biochemical, fluorescence; hRad51 DNA strand exchange, fluorescence dequenching; actives 0.085% (n = 200,000); inhibition, % at 10 µM; DNA repair protein RAD51 homolog 1 (Homo sapiens), Q06609;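 active = inhibition above 40% at the single screening dose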
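Read-out basis: percent inhibition relative to plate controls and blanks / Assay system: human Rad51 nucleoprotein filaments preassembled on unlabelled ssDNA / Timing: filaments 15 min 37 °C, then compound 30 min / Control set: per-plate controls and blanks / Technique: fluorescence dequenching at 485/520 nm / Compound: 10 µM final, single point / Also added: Fluorescein- and BHQ1-tagged 47-mer duplex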
FXN GAA850 act: FXN promoter activators, primary screen, cell-based, luciferase luminescence, HEK293 lucGAA850; AID 540364, 2011; activation, % at 6 µM; HEK293 lucGAA850 FXN promoter luciferase reporter, 24 h; percent of 10 µM SAHA response; actives 0.56% (n = 360,000);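 active = activation above the average of all compounds screened plus 3 SD, cutoff fixed separately per campaign, cut at about 7.5% in these data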
H9c2 TAG inh: inhibitors of triacylglycerol accumulation, primary screen, cell-based, uHTS, fluorescence, H9c2 | H9c2 cells, Nile Red lipid (TAG) fluorescence; cells loaded with 200 µM oleic acid | actives 0.66% (n = 230,000) | inhibition, % at 12.5 µM;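 active = pattern-corrected inhibition of lipid staining of at least 50% with the nuclear-stain viability signal not falling by more than 50%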
ABHD5-PLIN5 inh: ABHD5-PLIN5 interaction inhibitors, primary screen, cell lysate, split luciferase complementation, luminescence; Perilipin-5 (Homo sapiens) + 1-acylglycerol-3-phosphate O-acyltransferase ABHD5 (Homo …; Split G. princeps luciferase complementation, 4 h; inhibition, % at 4 µM; actives 0.78% (n = 360,000);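 active = inhibition above the mean inhibition across every tested compound plus 3 SD, cut at about 22% in these data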
HIF activator: HIF pathway transcriptional activators, primary screen, cell-based, U2OS HRE-luciferase, luminescence; U2OS HRE-luciferase reporter; normalized: DMSO 0%, desferrioxamine 100%; actives 0.32% (n = 300,000); AID 1910, 2009; activation, % at 7.5 µM (by protocol);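 active = mean activation of at least 10% of the iron chelator positive control signal, with at least half of replicates also reaching 10%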
ABHD5 PLIN5 conf: ABHD5-PLIN5 interaction inhibitors, confirmation, biochemical, luminescence; shares compounds with ABHD5-PLIN5 inh; inhibition, % at 4 µM; actives 67% (n = 2,200); AID 651612, 2012; in the data active = inhibition above about 23%
HNF4 split-luc: HNF4 dimerization inhibitors, counter-screen for ABHD5-PLIN5 interaction inhibitor project, biochemical, split-luciferase complementation, luminescence. shares compounds with ABHD5-PLIN5 inh. inhibition, % at 4 µM. actives 77% (n = 2,200). AID 651674, 2012;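 active = mean inhibition across replicate wells exceeding the computed hit threshold, cut at about 13% in these data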;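 note: light from luciferase halves that rejoin when HNF4 fusion proteins dimerize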
A number is an active result; 0 = inactive; - = no result given.

SMILES | Hsp70 act | Rad51 HR inh | FXN GAA850 act | H9c2 TAG inh | ABHD5-PLIN5 inh | HIF activator | ABHD5 PLIN5 conf | HNF4 split-luc
CCc1ccc2c(c1)/C(=N/N(C)C(=S)NC)C(=O)N2 | 0 | - | 0 | - | 0 | 0 | - | -
O=C1Cc2ccccc2Sc2c(OCCN3CCCCC3)cccc21 | 0 | 0 | 0 | - | 24.8 | 0 | 0 | 0
COc1nc(NC(C)C)nc(N(C#N)CN2C(=O)c3ccccc3S2(=O)=O)n1 | - | 0 | 0 | 0 | 26.4 | 0 | 28.9 | 26.0
C#CCOCCOCCOCCNc1nc(N2CCN(C(=O)CCCCCCCCCCNC(=O)[C@@H](CCC(=O)O)n3cc(CCCCCN)nn3)CC2)nc(N2CCN(C(=O)CCCCCCCCCCNC(=O)[C@H](CCCCN)n3cc(C[C@@H](C)CC)nn3)CC2)n1 | - | - | 0 | 0 | 41 | - | 0 | 0
CC(=O)C(=Cc1ccc(Cl)cc1)C(=O)c1ccccc1 | - | - | - | - | 85.2 | - | 102.3 | 97.9
CC(OC(=O)/C=C/c1ccc2ccccc2n1)C(=O)Nc1ccc(S(N)(=O)=O)cc1 (stereo unspecified) | - | - | 0 | 0 | 25 | 0 | 28 | 21
CCc1ccc(/C=C/C(=O)c2c(C)cc(C)[nH]c2=O)cc1 | 0 | 0 | 0 | 0 | 29 | 0 | 48 | 29
Cn1[nH]cc(C=NC(N)=O)c1=O | - | - | 0 | 0 | 0 | - | - | -
CCOC(=O)C(=Cc1ccc(-n2ccnc2)cc1)C(=O)OCC | 0 | 0 | 0 | - | 63.0 | 0 | 88.3 | 95.8
CN(C)NC(=S)NC1(C)CCS(=O)(=O)C1 (stereo unspecified) | - | 0 | 0 | 0 | 0 | 0 | - | -
O=C(NC1(O)C(=O)c2ccccc2C1=O)c1ccccc1 | 0 | 0 | 0 | 0 | 0 | 0 | - | -
Oc1c(C(c2ccccc2)N2CCOCC2)ccc2ccccc12 (stereo unspecified) | - | - | 0 | 0 | 40 | - | 102 | 106
O=C(CC(Sc1ccc(Br)cc1)C(=O)O)c1ccc(F)cc1 (stereo unspecified) | - | - | 0 | - | 66.1 | 0 | 41.5 | 79.6
O=C(N/N=C/c1ccc(-n2ccnc2)cc1)c1cccs1 | - | - | 0 | 0 | 0 | 0 | - | -
Cc1cccc(NC(=O)CN2C(=O)COc3ccc(Cl)cc32)c1 | - | 0 | 0 | - | 0 | 0 | - | -
Cc1ccc(C(=O)Nc2ccccc2C(=O)N2CCCCC2C)cc1 (stereo unspecified) | - | - | 0 | 0 | 106 | 0 | 0 | 0
CCN(C[C@H]1N[C@@](Cc2ccccc2)(C(=O)OC)[C@H]2C(=O)N(Cc3ccccc3)C(=O)[C@@H]12)C(=O)Nc1ccc(Cl)cc1 | - | - | 0 | 0 | 0 | - | - | -
COc1cccc2nc3c(C(=O)NCCN(C)C)cccc3cc12 | - | - | 0 | 0 | 0 | - | - | -
O=C(NC1CCCCC1)C(c1ccnc2ccccc12)n1c(=O)c(-c2ccco2)nc2ccccc21 (stereo unspecified) | - | - | - | - | 55 | - | 50 | 0
O=C1CCCC/C1=C\Nc1ccc(S(=O)(=O)Nc2cnc3ccccc3n2)cc1 | - | 0 | 0 | 0 | 0 | - | - | -
C#CCOCCOCCOCCNc1nc(N2CCN(C(=O)CCCCCCCCCCNC(=O)Cn3cc(C[C@@H](C)O)nn3)CC2)nc(N2CCN(C(=O)CCCCCCCCCCNC(=O)[C@@H]([C@H](C)O)n3cc(C)nn3)CC2)n1 | - | - | 0 | 0 | 97.1 | - | 0 | 0
COc1cc(OC)cc(C(=O)NC(=S)NCCc2ccccc2)c1 | 0 | 0 | 0 | - | 0 | 0 | - | -
O=C(N/N=C/C(Br)=C/c1ccccc1)c1ccncc1 | - | 0 | 0 | 0 | 0 | 0 | - | -
O=C(c1cccnc1)N1CCCC(Nc2ccc(F)cc2)C1 (stereo unspecified) | - | - | 0 | 0 | 0 | 0 | - | -
COc1cc(C=C2C(=O)C=CC2=O)ccc1O | - | - | - | - | 99 | - | 94 | 108
Cc1ccc(-c2cc(C(=O)NCc3cccs3)no2)cc1 | 0 | 0 | 0 | - | 0 | 0 | - | -
CCCCCCCCN1C(=O)[C@H](CC(=O)N2CCCC2)C[C@@]2(C(=O)OCC)CCCC=C12 | - | - | - | - | 0 | - | - | -

High-throughput results deposited in PubChem by several laboratories.
